# Laboratory results as given in publication PMC5694347 (Clinical cancer research : an official journal of the …, 2015).
# Marks after values point to notes of the source that are not given here.
# What was measured:
# [1] = tested on: pevonedistat–NEDD8 adduct; assay: Bone marrow aspirate immunohistochemistry for pevonedistat–NEDD8 adduct; assay type: in vivo, human; details: one patient treated at 25 mg/m^2, pre-dose and post-dose sample
# In short: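 Patients with marrow involvement received IV pevonedistat over 1 h. Marrow aspirates were taken at screening and 2–6 h after the cycle 1 dose on day 2 (schedule A) or day 4 (schedule B). Aspirates were clotted, formalin-fixed and paraffin-embedded. Adduct-specific antibody was applied 1 h at 37°C, then biotinylated goat anti-rabbit secondary 32 min at room temperature, with DAB detection. Slides were counterstained and whole-slide imaged at 20x.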
# NRF-2 = assay: Skin punch biopsy immunohistochemistry, NRF-2; assay type: in vivo, human; details: 19 patients, schedule A 25–147 mg/m^2, after second dose of cycle 1
# In short: (§1)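 IV infusion over 1 h. 2 mm skin punch biopsies were taken at screening and 3–6 h after the cycle 1 dose on day 2 (schedule A) or day 4 (schedule B). On 5 µm sections, CC1 antigen retrieval ran 20 min. Primary antibody was applied 1 h at room temperature, then alkaline phosphatase secondary 32 min, developed with NBT/BCIP. Slides were counterstained and imaged at 20x. Signal was percent stained area of the basal epithelial region.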
# [2] = Plasma pharmacokinetics, cycle 1; details: human, in vivo
# [3] = tested on: relapsed and/or refractory lymphoma or MM; assay: Antitumor activity: disease response; assay type: in vivo, human
# [4] = tested on: patients with AML and myelodysplastic syndromes (MDS); details: same dosing as schedule B (days 1, 4, 8, 11); cited from earlier work
# CDT-1 = assay: Skin punch biopsy immunohistochemistry, CDT-1; assay type: in vivo, human; details: 3–6 hours after second dose of cycle 1
# In short: as §1
compound,measurement,setting,value
NS(=O)(=O)OC[C@@H]1C[C@@H](n2ccc3c(N[C@H]4CCc5ccccc54)ncnc32)C[C@@H]1O [pevonedistat],Pevonedistat–NEDD8 adduct in bone marrow aspirate,[1],not detected
same,"NRF-2 expression in skin, median increase vs baseline",NRF-2,39.4 fold
same,"NRF-2 expression in skin, range of increase vs baseline",NRF-2,0–1483 fold
same,Dose proportionality of mean Cmax and AUC0–24hr,[2],approximate dose-proportional increases
same,Cmax,[2]; 110 mg/m2,1683 (28) ng/mL
same,Tmax,[2]; 110 mg/m2,1.08 h
same,Cmax,"[2]; 110 mg/m2, Cmax",1500 ng/mL
same,Tmax,"[2]; 110 mg/m2, Tmax",1.02 h
same,AUC0-τ,[2]; 196 mg/m2,"12,367 (13) ^c nghr/mL"
same,Cmax,[2]; 196 mg/m2,3751 (53) ng/mL
same,Mean plasma elimination half-life,[2]; 196 mg/m2,8.5 h
same,Tmax,[2]; 196 mg/m2,1.02 (0.9– 1.1) hr
same,clearance,[2]; 196 mg/m2,472 mL/min
same,Cmax,"[2]; 196 mg/m2, Cmax",4560 ng/mL
same,half-life,"[2]; 196 mg/m2, Mean plasma elimination half-life",~8.5 h
same,half-life,"[2]; 196 mg/m2, Plasma elimination half-life, range",7.7 to 9.1 h
same,Tmax,"[2]; 196 mg/m2, Tmax",1.1 h
same,half-life,"[2]; 196 mg/m2, t½ (terminal disposition half-life)",8.5 h
same,Duration of SD,[3]; 5 MM patients who received ≥5 cycles,3.22–6.01 months
same,Duration of SD,[3]; 7 lymphoma patients who received ≥5 cycles,3.25–9.53 months
same,Best response in MM patients,[3]; MM patients,best responses of only SD
same,MTD in AML/MDS patients,[4],83 mg/m^2
same,CDT-1 expression level in skin biopsies vs baseline,CDT-1,increases
